From PubChem BioAssay AID504491 (The Scripps Research Institute Molecular Screening Center, 2011)
Activity calls are given as the source filed them.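 How the source made its calls: active means inhibition of the target enzyme PAFAH2 of at least 50%, whatever the off-target enzymes show; inactive means PAFAH2 inhibition under 50%.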

Assays:
Assay in all cases: PAFAH2 inhibitors in proteome by ABPP, late-stage follow-up, selectivity assay, cell lysate, gel-based fluorescence ABPP, carbamate vs triazole urea (AID 504491)
ABHD11 = conditions: BW5147 mouse T-cell proteome, gel ABPP FP-Rh, 30 min, at 20 µM, active compounds read high
Outline: (§1)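 Assay system: mouse BW5147 T-cell soluble lysate; quantity: proteome at 1 mg/mL protein; medium: Dulbecco's phosphate-buffered saline; dosing: single dose of test compound at 20 µM; timing: 30 min compound, 30 min probe, 25 °C; technique: SDS-PAGE separation with in-gel fluorescence scanning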

APEH = conditions: BW5147 mouse T-cell proteome, gel ABPP FP-Rh, 30 min, at 20 µM, active compounds read high
Outline: as §1

LYPLA2 = conditions: BW5147 mouse T-cell proteome, gel ABPP FP-Rh, 30 min, at 20 µM, active compounds read high
Outline: as §1

[1] = molecular target: Platelet-activating factor acetylhydrolase 2, cytoplasmic (Mus musculus) (UniProt Q8VDG7); conditions: BW5147 mouse T-cell proteome, gel ABPP FP-Rh, 30 min; PAFAH2; at 20 µM; active compounds read high
Outline: as §1

LYPLA1 = conditions: BW5147 mouse T-cell proteome, gel ABPP FP-Rh, 30 min, at 20 µM, active compounds read high
Outline: as §1

ESD = conditions: BW5147 mouse T-cell proteome, gel ABPP FP-Rh, 30 min, at 20 µM, active compounds read high
Outline: as §1

Platelet-activating factor acetylhydrolase 2, cytoplasmic (Mus musculus), sequence (Q8VDG7 whole entry, looked up): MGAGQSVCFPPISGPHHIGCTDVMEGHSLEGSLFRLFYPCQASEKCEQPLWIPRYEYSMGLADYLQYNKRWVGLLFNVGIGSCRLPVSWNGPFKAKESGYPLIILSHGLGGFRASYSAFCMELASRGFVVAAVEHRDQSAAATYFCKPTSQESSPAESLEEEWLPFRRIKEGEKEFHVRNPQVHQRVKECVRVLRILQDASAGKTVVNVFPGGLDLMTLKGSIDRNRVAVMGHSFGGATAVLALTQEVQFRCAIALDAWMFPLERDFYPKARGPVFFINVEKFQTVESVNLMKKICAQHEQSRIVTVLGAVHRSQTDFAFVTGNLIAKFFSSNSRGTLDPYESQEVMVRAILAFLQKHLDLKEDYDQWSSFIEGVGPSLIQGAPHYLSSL

Row | SMILES | inhibition (ABHD11) [%] | inhibition (APEH) | inhibition (LYPLA2) | inhibition [1] | inhibition (LYPLA1) | inhibition (ESD)
1 | O=C(Oc1ccc([N+](=O)[O-])cc1)N1CCCCC1 | 100 | 0% (inactive) | 0% (inactive) | 0% (inactive) | 0% (inactive) | 0% (inactive)
2 | O=C(N1CCCCC1)n1ccnn1 | 100 | 100% | 100% | 100% | 100% | 100%
